From ChEMBL document CHEMBL1136237, “2-piperidin-4-yl-benzimidazoles with broad spectrum antibacterial activities” (2003) come the findings set out here.

Converted amounts (≈) assume the structure as drawn. A value given as a limit tells only on which side of the number the result lay.

Test [1] concerns Escherichia coli. The test is described as follows: Antibacterial activity determined against Escherichia coli. Format: functional. In outline: (§1)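 Broth microdilution: an overnight-culture bacterial suspension was added to compound in 2.5% DMSO in water, giving a final inoculum of about 10^2–10^3 CFU/well. Plates were incubated 20–24 h at 37 °C, and growth relative to a no-compound control was read as A595. MIC was given as a range: complete inhibition at the upper concentration, viable cells at the lower.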

Test [2] deals with Staphylococcus aureus. The test is described as follows: Antibacterial activity determined against Staphylococcus aureus. Format: functional. In outline: as §1
Test [3] is described as follows: Inhibition of bacterial transcription/translation.
The next test deals with Candida albicans. The test is described as follows: Antifungal activity determined against Candida albicans 10231. The test is classed as functional. In outline:
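Candida albicans: an overnight-culture yeast suspension was added to compound in 2.5% DMSO in water, giving a final inoculum of about 10^2–10^3 CFU/well. Plates were incubated 40–48 h at 25 °C, and growth versus a no-compound control was read as A595. MIC was given as a range: complete inhibition at the higher concentration, viable cells at the lower.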

For test [4], the system named is Escherichia coli. As to the kind of experiment: Antibacterial activity determined against gram-negativeE. coli 25922. The test is classed as functional. In outline: as §1
The subject of a further test is Enterococcus hirae. As to the kind of experiment: Antibacterial activity determined against gram-positive Enterococcus hirae 29212. The test is classed as functional. In outline: as §1
In another test the test system is Klebsiella pneumoniae. As to the kind of experiment: Antibacterial activity determined against gram-negativeK. pneumoniae 13383. Format: functional. In outline: as §1
The next test relates to Proteus vulgaris. The test is described as follows: Antibacterial activity determined against gram-negativeP. vulgaris 8427. Format: functional. In outline: as §1
The next test concerns Pseudomonas aeruginosa. As to the kind of experiment: Antibacterial activity determined against gram-negativeP. aeruginosa 25416. Format: functional. In outline:
as §1

Test [5] concerns Staphylococcus aureus. As to the kind of experiment: Antibacterial activity determined against gram-positive Staphylococcus aureus 13709. The test is classed as functional. In outline:
as §1

The test system of a further test is Streptococcus pyogenes. As to the kind of experiment: Antibacterial activity determined against gram-positive Streptococcus pyogenes 49399. The test is classed as functional. In outline:
as §1

In the next test the test system is Streptococcus pneumoniae. The test is described as follows: Antibacterial activity determined against gram-positive Streptococcus pneumoniae 6303. Format: functional. In outline:
as §1

Take `Clc1cc2nc(C3CCNCC3)[nH]c2cc1Cl`: the MIC in the test on Escherichia coli [1] and against Staphylococcus aureus [2] was more than 100 µM in each case. In addition, in [3], the IC50 (as a rule, the point on the concentration scale where inhibition reaches its midpoint) was more than 100 µM.
Take `NCCN(CCN)CCNCc1ccc(Cn2c(C3CCNCC3)nc3cc(Cl)c(Cl)cc32)cc1`: the MIC – broadly, the least concentration at which growth counts as inhibited – was more than 100 µM with Candida albicans; 12 µM (≈ 6.22 µg/mL) with Escherichia coli [1]; 12 µM (≈ 6.22 µg/mL) against Escherichia coli [4]; 3 µM (≈ 1.56 µg/mL) in the test on Enterococcus hirae; 12 µM (≈ 6.22 µg/mL) against Klebsiella pneumoniae; 25 µM (≈ 13 µg/mL) with Proteus vulgaris. Moreover, the MIC against Pseudomonas aeruginosa is 12 µM (≈ 6.22 µg/mL); with Staphylococcus aureus [2] it was 3 µM (≈ 1.56 µg/mL); against Staphylococcus aureus [5], 3 µM (≈ 1.56 µg/mL); against Streptococcus pyogenes, 3 µM (≈ 1.56 µg/mL); in the test with Streptococcus pneumoniae, 6 µM (≈ 3.11 µg/mL). For the same compound, the IC50 in test [3] came out at 10 µM.
On to `Fc1ccc(Cn2c(C3CCNCC3)nc3cc(Cl)c(Cl)cc32)cc1`, for which the MIC in the test on Escherichia coli [1] and against Staphylococcus aureus [2] was more than 100 µM throughout. Besides, the IC50 in [3] is more than 100 µM.
For the compound `O=[N+]([O-])c1ccc(Cn2c(C3CCNCC3)nc3cc(Cl)c(Cl)cc32)cc1`, the MIC in the test with Escherichia coli [1] was more than 100 µM; in the test on Staphylococcus aureus [2], 50 µM (≈ 20.3 µg/mL). Also, the IC50 in test [3] was more than 100 µM.
Regarding `Clc1cc2nc(C3CCNCC3)n(Cc3ccncc3)c2cc1Cl`, the MIC in the test on Escherichia coli [1] and with Staphylococcus aureus [2] was 50 µM (≈ 18.1 µg/mL) throughout. The IC50 in [3] is more than 100 µM.
Regarding `Clc1cc2nc(C3CCNCC3)n(Cc3ccc(CNCCc4c[nH]cn4)cc3)c2cc1Cl`, the MIC against Candida albicans is more than 100 µM; against Escherichia coli [1], 12 µM (≈ 5.8 µg/mL); with Escherichia coli [4], 12 µM (≈ 5.8 µg/mL); with Enterococcus hirae it was 3 µM (≈ 1.45 µg/mL); in the test with Klebsiella pneumoniae, 12 µM (≈ 5.8 µg/mL); in the test on Proteus vulgaris, 25 µM (≈ 12.1 µg/mL). In addition, the MIC with Pseudomonas aeruginosa amounted to 25 µM (≈ 12.1 µg/mL); with Staphylococcus aureus [2], 6 µM (≈ 2.9 µg/mL); with Staphylococcus aureus [5], 6 µM (≈ 2.9 µg/mL); in the test with Streptococcus pyogenes it was 6 µM (≈ 2.9 µg/mL); with Streptococcus pneumoniae, 12 µM (≈ 5.8 µg/mL). Besides, in test [3], the IC50 worked out at 25 µM.
Turning to `CCn1c(C2CCNCC2)nc2cc(Cl)c(Cl)cc21`, the MIC in the test on Escherichia coli [1] and against Staphylococcus aureus [2] was more than 100 µM in each case. The compound further returned an IC50 in test [3] of more than 100 µM.
Turning to `Clc1cc2nc(C3CCNCC3)n(Cc3ccc(CNC[C@@H]4CCCN4)cc3)c2cc1Cl`, the MIC against Escherichia coli [1] and against Staphylococcus aureus [2] was 12 µM (≈ 5.67 µg/mL) each time. In addition, in test [3], the IC50 was more than 100 µM.
For the compound `Clc1cc2nc(C3CCNCC3)n(Cc3ccc(Cn4cncn4)cc3)c2cc1Cl`, the MIC in the test with Escherichia coli [1] and against Staphylococcus aureus [2] was 12 µM (≈ 5.3 µg/mL) in each case. The compound further came in with an IC50 in test [3] of more than 100 µM.
Regarding `Clc1cc2nc(C3CCNCC3)n(Cc3ccc(CBr)cc3)c2cc1Cl`, the MIC with Escherichia coli [1] and in the test on Staphylococcus aureus [2] was more than 100 µM throughout. Besides, the IC50 in test [3] is more than 100 µM.
Take `Clc1cc2nc(C3CCNCC3)n(Cc3cccnc3)c2cc1Cl`: the MIC against Escherichia coli [1] and against Staphylococcus aureus [2] was 50 µM (≈ 18.1 µg/mL) in each case. For the same compound, the IC50 in test [3] is more than 100 µM.
Turning to `NCCCCCCNCc1ccc(Cn2c(C3CCNCC3)nc3cc(Cl)c(Cl)cc32)cc1`, the MIC is more than 100 µM against Candida albicans; 12 µM (≈ 5.86 µg/mL) with Escherichia coli [1]; 12 µM (≈ 5.86 µg/mL) in the test on Escherichia coli [4]; 1 µM (≈ 0.489 µg/mL) against Enterococcus hirae; 12 µM (≈ 5.86 µg/mL) in the test on Klebsiella pneumoniae; 25 µM (≈ 12.2 µg/mL) against Proteus vulgaris. Also, the MIC against Pseudomonas aeruginosa was determined as 25 µM (≈ 12.2 µg/mL); against Staphylococcus aureus [2], 6 µM (≈ 2.93 µg/mL); against Staphylococcus aureus [5], 6 µM (≈ 2.93 µg/mL); in the test on Streptococcus pyogenes it was 3 µM (≈ 1.47 µg/mL); against Streptococcus pneumoniae it was 12 µM (≈ 5.86 µg/mL). For the same compound, the IC50 in [3] is more than 100 µM.
As for `Clc1cc2nc(C3CCNCC3)n(Cc3ccc(CNCCc4cc5ccccc5[nH]4)cc3)c2cc1Cl`, the MIC against Escherichia coli [1] and in the test with Staphylococcus aureus [2] was 12 µM (≈ 6.39 µg/mL) throughout. In addition, the IC50 in test [3] was more than 100 µM.
On to `O=C(O)c1cn(C2CC2)c2cc(N3CCNCC3)c(F)cc2c1=O` [CIPROFLOXACIN], for which the MIC against Escherichia coli [1] and with Staphylococcus aureus [2] was 0.75 µM (≈ 0.249 µg/mL) throughout. In addition, the IC50 in test [3] is more than 100 µM.
Take `NC[C@@H]1O[C@H](O[C@H]2[C@@H](O)[C@H](O[C@@H]3[C@@H](O)[C@H](N)C[C@H](N)[C@H]3O[C@H]3O[C@H](CO)[C@@H](O)[C@H](O)[C@H]3N)O[C@@H]2CO)[C@H](N)[C@@H](O)[C@@H]1O` [PAROMOMYCIN]: the MIC against Escherichia coli [1] was determined as 3 µM (≈ 1.85 µg/mL); against Staphylococcus aureus [2] it was 1 µM (≈ 0.616 µg/mL). Half-maximal inhibition in test [3] (IC50) required 0.56 µM.
